From ChEMBL document CHEMBL4732169, “Design and synthesis of mycobacterial pks13 inhibitors: Conformationally rigid tetracyclic molecules” (Eur J Med Chem, 2021)
In brackets after ≈: the same amount, converted by molar mass.

Experiments:
Format in all cases: functional
[1] = tested on: Mycobacterium tuberculosis; experiment: Antitubercular activity against multi drug resistance Mycobacterium tuberculosis V2475 by MABA assay
Summary of the method: (§1)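 Microplate alamar blue assay (MABA) against each Mtb strain, either H37Rv or a clinical isolate (drug-susceptible, MDR or XDR). MIC taken as the lowest concentration giving at least 90% reduction of the bacterial growth signal. Each value is the average of three individual measurements.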

[2] = tested on: Mycobacterium tuberculosis; experiment: Antitubercular activity against isoniazid/rifampin resistance Mycobacterium tuberculosis KZN494 by MABA assay; summary of the method: as §1
[3] = tested on: Mycobacterium tuberculosis; experiment: Antitubercular activity against isoniazid/rifampin/levofloxacin/ofloxacin/kanamycin extensively drug resistance Mycobacterium tuberculosis TF274 XDR by MABA assay; summary of the method: as §1
[4] = tested on: Mycobacterium tuberculosis; experiment: Antitubercular activity against extensively drug resistance Mycobacterium tuberculosis R506 XDR by MABA; summary of the method: as §1

Structure (SMILES)	MIC=<90 [1]	MIC=<90 [2]	MIC=<90 [3]	MIC=<90 [4]
O=c1[nH]c2cc(O)ccc2c2oc3ccc(O)c(CN4CCCCC4)c3c12	0.0625 µg/mL (≈ 0.172 µM)	0.0313 µg/mL (≈ 0.0859 µM)	0.0156 µg/mL (≈ 0.0428 µM)	0.0156 µg/mL (≈ 0.0428 µM)
NNC(=O)c1ccncc1 [ISONIAZID]	16 µg/mL (≈ 117 µM)	16 µg/mL (≈ 117 µM)	8 µg/mL (≈ 58.3 µM)	8 µg/mL (≈ 58.3 µM)
NC[C@H]1O[C@H](O[C@H]2[C@H](O)[C@@H](O[C@H]3O[C@H](CO)[C@@H](O)[C@H](N)[C@H]3O)[C@H](N)C[C@@H]2N)[C@H](O)[C@@H](O)[C@@H]1O [KANAMYCIN]	2 µg/mL (≈ 4.13 µM)	2 µg/mL (≈ 4.13 µM)	>128 µg/mL	>128 µg/mL
C[C@H]1COc2c(N3CCN(C)CC3)c(F)cc3c(=O)c(C(=O)O)cn1c23.C[C@H]1COc2c(N3CCN(C)CC3)c(F)cc3c(=O)c(C(=O)O)cn1c23.O [LEVOFLOXACIN]	–	–	1 µg/mL	2 µg/mL
CC1COc2c(N3CCN(C)CC3)c(F)cc3c(=O)c(C(=O)O)cn1c23 (configuration not stated) [OFLOXACIN]	0.5 µg/mL (≈ 1.38 µM)	0.5 µg/mL (≈ 1.38 µM)	8 µg/mL (≈ 22.1 µM)	4 µg/mL (≈ 11.1 µM)
CO[C@H]1/C=C/O[C@@]2(C)Oc3c(C)c(O)c4c(O)c(c(/C=N/N5CCN(C)CC5)c(O)c4c3C2=O)NC(=O)/C(C)=C\C=C\[C@H](C)[C@H](O)[C@@H](C)[C@@H](O)[C@@H](C)[C@H](OC(C)=O)[C@@H]1C [RIFAMPIN]	4 µg/mL (≈ 4.86 µM)	128 µg/mL (≈ 156 µM)	>128 µg/mL	>128 µg/mL
